Laboratory results: ChEMBL document CHEMBL3112561, “Small molecule disruptors of the glucokinase-glucokinase regulatory protein interaction: 2. Leveraging structure-based drug design to identify analogues with improved pharmacokinetic profiles” (J Med Chem, 2014)
Activity calls are given as the source filed them. The rule behind the calls is not given here.

Legend:
[1] = Intrinsic clearance in rat liver microsomes at 1 uM after 30 mins in presence of NADPH; format: ADME; conditions: read-out: CLH
[2] = target: T1, Glucokinase regulatory protein (Homo sapiens, UniProt Q14397); experiment: Inhibition of fluorescein-labeled human GK interaction with biotin-labeled human GKRP incubated for 20 mins prior to addition of fluorescein-labeled GK measured after 2 to 4 hrs by Alpha Screen assay
T1 sequence (Q14397 whole entry): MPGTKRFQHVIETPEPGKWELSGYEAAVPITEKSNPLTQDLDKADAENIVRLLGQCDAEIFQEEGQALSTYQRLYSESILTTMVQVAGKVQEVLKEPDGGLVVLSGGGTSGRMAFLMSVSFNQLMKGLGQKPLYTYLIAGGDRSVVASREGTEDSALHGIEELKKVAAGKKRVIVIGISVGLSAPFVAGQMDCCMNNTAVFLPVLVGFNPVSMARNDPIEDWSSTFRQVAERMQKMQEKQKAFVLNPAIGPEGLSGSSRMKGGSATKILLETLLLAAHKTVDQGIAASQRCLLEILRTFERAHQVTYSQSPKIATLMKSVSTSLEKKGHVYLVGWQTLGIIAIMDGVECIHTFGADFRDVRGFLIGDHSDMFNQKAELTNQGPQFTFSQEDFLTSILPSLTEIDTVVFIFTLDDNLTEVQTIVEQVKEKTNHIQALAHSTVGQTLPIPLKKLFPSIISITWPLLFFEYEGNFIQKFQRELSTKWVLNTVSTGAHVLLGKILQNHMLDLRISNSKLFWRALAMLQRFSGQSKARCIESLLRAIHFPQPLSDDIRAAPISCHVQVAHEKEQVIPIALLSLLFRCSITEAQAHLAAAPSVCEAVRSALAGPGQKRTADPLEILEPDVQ

[3] = target: T2, Glucokinase regulatory protein (Mus musculus, UniProt Q91X44); experiment: Induction of GK translocation from nucleus to cytoplasm of mouse hepatocytes preincubated for 20 mins followed by glucose challenge measured after 40 mins by Hoechst 33342 staining-based assay; format: cell-based, Hepatocyte
T2 sequence (Q91X44 whole entry): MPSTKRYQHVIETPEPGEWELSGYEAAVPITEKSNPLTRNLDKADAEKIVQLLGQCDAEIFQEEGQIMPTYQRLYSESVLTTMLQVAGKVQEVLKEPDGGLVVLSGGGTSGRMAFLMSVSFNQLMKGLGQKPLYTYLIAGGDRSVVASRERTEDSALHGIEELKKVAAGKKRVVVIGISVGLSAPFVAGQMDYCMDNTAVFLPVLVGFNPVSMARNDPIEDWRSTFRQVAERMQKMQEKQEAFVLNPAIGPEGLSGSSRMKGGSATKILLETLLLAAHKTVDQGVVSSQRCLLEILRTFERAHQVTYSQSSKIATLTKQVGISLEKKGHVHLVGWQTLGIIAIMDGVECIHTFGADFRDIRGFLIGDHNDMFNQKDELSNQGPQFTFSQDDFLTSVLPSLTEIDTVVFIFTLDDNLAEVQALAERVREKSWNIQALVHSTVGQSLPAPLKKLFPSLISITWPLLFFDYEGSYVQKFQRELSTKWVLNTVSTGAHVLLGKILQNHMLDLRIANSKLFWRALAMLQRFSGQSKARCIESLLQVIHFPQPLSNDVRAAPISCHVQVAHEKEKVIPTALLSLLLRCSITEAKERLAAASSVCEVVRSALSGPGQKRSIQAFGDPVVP

[4] = Oral bioavailability in rat at 10 mg/kg; format: ADME, organism-based; conditions: in vivo
[5] = Volume of distribution at steady state in rat at 2 mg/kg, iv; format: ADME, organism-based; parameters: dose 2 mg/kg, route intravenous; conditions: in vivo, read-out: Vdss
Procedure, shortened: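 Intravenous PK at 2 mg/kg in 100% DMSO; steady-state volume of distribution derived from plasma profile.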

Liver microsome = experiment: Drug metabolism in rat liver microsomes assessed as oxidative metabolite formation; format: ADME
[6] = Mean residence time in rat at 10 mg/kg, po; format: ADME, organism-based; parameters: dose 10 mg/kg, route oral; conditions: in vivo
Procedure, shortened: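 Oral PK at 10 mg/kg in 1% Tween 80, 2% HPMC, 97% water, […]; mean residence time from plasma profile.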

[7] = Intrinsic clearance in human liver microsomes at 1 uM after 30 mins in presence of NADPH; format: ADME; conditions: read-out: CLH
[8] = Clearance in rat at 2 mg/kg, iv; format: ADME, organism-based; parameters: dose 2 mg/kg, route intravenous; conditions: in vivo
Mus musculus = experiment: Antidiabetic activity in insulin-resistant db/db mouse assessed as reduction of fed blood glucose level at 50 mg/kg, po measured at 4 to 8 hrs; format: functional, organism-based; parameters: dose 50 mg/kg
Procedure, shortened: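 Fed db/db mice from 8–9 wk of age, acclimatized 1 wk; retro-orbital bleed at 8:00 AM, glucose by meter, randomized, only 300–500 mg/dL included. Oral gavage at 9:00 AM in 2% HPMC/1% Tween 80, pH 2.2 (MSA). Blood glucose at 4 and 8 h post-dose versus vehicle groups (n ≥ 7); ANCOVA.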

| Compound | microsomal CLint at 1 µM [1] | IC50 [2] | EC50 [3] | microsomal CLint at 1 µM [7] | further results |
| --- | --- | --- | --- | --- | --- |
| Nc1csc(S(=O)(=O)N2CCN(c3ccc(C(O)(C(F)(F)F)C(F)(F)F)cc3)CC2)c1 | 90 µL/min/mg | 324 nM | > 12500 nM | – | – |
| Nc1ccc(S(=O)(=O)N2CCN(c3ccc(C(O)(C(F)(F)F)C(F)(F)F)cc3)CC2)cn1 | < 14 µL/min/mg | – | > 12500 nM | < 14 µL/min/mg | bioavailability [4]: 71%; Vd [5]: 1.41 L/kg; Drug metabolism (Liver microsome): Not Active; MRT [6]: 8.4 h; clearance [8]: 2 mL/min/kg |
| Nc1ccc(S(=O)(=O)N2CCN(c3ccc(C(O)(C(F)(F)F)C(F)(F)F)cc3)CC2)cc1 | 49 µL/min/mg | 484 nM | > 12500 nM | – | – |
| CC(O)(c1ccc(N2CCN(S(=O)(=O)c3cccs3)C[C@@H]2CN2CC3(COC3)C2)cc1)C(F)(F)F (mixture of isomers) | 120 µL/min/mg | 524 nM | > 12500 nM | 83 µL/min/mg | – |
| O=S(=O)(c1cccs1)N1CCN(c2ccc(C(O)(C(F)(F)F)C(F)(F)F)cc2)CC1 | 150 µL/min/mg | – | – | – | – |
| CC(O)(c1ccc(N2CCN(S(=O)(=O)c3cccs3)C[C@@H]2CN2CCS(=O)(=O)CC2)cc1)C(F)(F)F (mixture of isomers) | 50 µL/min/mg | 343 nM | > 12500 nM | 92 µL/min/mg | – |
| CC(O)(c1ccc(N2CCN(S(=O)(=O)c3cccs3)C[C@@H]2CN2C3CCC2COC3)cc1)C(F)(F)F (mixture of isomers) | > 399 µL/min/mg | 2 nM | 239 nM | 320 µL/min/mg | – |
| C[C@@](O)(c1ccc(N2CCN(S(=O)(=O)c3cccs3)C[C@@H]2CN2[C@@H]3COC[C@H]2[C@@H](O)C3)cc1)C(F)(F)F | 155 µL/min/mg | 25 nM | 1670 nM | 99 µL/min/mg | – |
| O=S(=O)(c1ccccc1)N1CCN(c2ccc(C(O)(C(F)(F)F)C(F)(F)F)cc2)CC1 | 94 µL/min/mg | 1010 nM | > 12500 nM | – | – |
| CC(O)(c1ccc(N2CCN(S(=O)(=O)c3cccs3)C[C@@H]2CN2[C@H]3COC[C@H]2[C@H](O)C3)cc1)C(F)(F)F (mixture of isomers) | 321 µL/min/mg | 44 nM | 1690 nM | 302 µL/min/mg | – |
| CC(O)(c1ccc(N2CCN(S(=O)(=O)c3cccs3)C[C@@H]2CN2[C@H]3COC[C@H]2[C@@H](O)C3)cc1)C(F)(F)F (mixture of isomers) | 141 µL/min/mg | 26 nM | 1290 nM | 125 µL/min/mg | – |
| Nc1ccccc1S(=O)(=O)N1CCN(c2ccc(C(O)(C(F)(F)F)C(F)(F)F)cc2)CC1 | 237 µL/min/mg | – | > 12500 nM | – | – |
| Nc1cccc(S(=O)(=O)N2CCN(c3ccc(C(O)(C(F)(F)F)C(F)(F)F)cc3)CC2)c1 | 59 µL/min/mg | 645 nM | > 12500 nM | – | – |
| CS(=O)(=O)c1ccc([C@@H](CC2CCCC2)C(=O)Nc2nccs2)cc1 | – | – | – | – | Activity (Mus musculus): Active |
| CCC#CC1CN(S(=O)(=O)c2ccc(N)nc2)CCN1c1ccc(C(O)(C(F)(F)F)C(F)(F)F)cc1 (racemic) | 109 µL/min/mg | 56 nM | 2930 nM | < 14 µL/min/mg | – |
| Nc1cc(S(=O)(=O)N2CCN(c3ccc(C(O)(C(F)(F)F)C(F)(F)F)cc3)CC2)ccn1 | 27 µL/min/mg | 8630 nM | > 12500 nM | – | – |
| Nc1ncc(S(=O)(=O)N2CCN(c3ccc(C(O)(C(F)(F)F)C(F)(F)F)cc3)CC2)cn1 | < 14 µL/min/mg | – | – | – | – |
| C[C@H]1COCCN1C[C@H]1CN(S(=O)(=O)c2cccs2)CCN1c1ccc(C(C)(O)C(F)(F)F)cc1 (mixture of isomers) | > 399 µL/min/mg | 7 nM | 820 nM | 451 µL/min/mg | – |
| Nc1ccc(S(=O)(=O)N2CCN(c3ccc(C(O)(C(F)(F)F)C(F)(F)F)cc3)CC2)s1 | 128 µL/min/mg | 252 nM | > 12500 nM | – | – |
| CC#C[C@H]1CN(S(=O)(=O)c2ccc(N)nc2)CCN1c1ccc([C@](C)(O)C(F)(F)F)cc1 | – | – | – | – | bioavailability [4]: 57%; Vd [5]: 3.7 L/kg; MRT [6]: 2.9 h |
| CC(O)(c1ccc(N2CCN(S(=O)(=O)c3cccs3)C[C@@H]2CN2CCC(F)(F)CC2)cc1)C(F)(F)F (mixture of isomers) | 349 µL/min/mg | 439 nM | > 12500 nM | 280 µL/min/mg | – |
| CC1CS(=O)(=O)CCN1C[C@H]1CN(S(=O)(=O)c2cccs2)CCN1c1ccc(C(C)(O)C(F)(F)F)cc1 (mixture of isomers) | 93 µL/min/mg | 90 nM | > 12500 nM | 132 µL/min/mg | – |
| CC(C)(C)C#CC1CN(S(=O)(=O)c2ccc(N)nc2)CCN1c1ccc(C(O)(C(F)(F)F)C(F)(F)F)cc1 (racemic) | 90 µL/min/mg | 1430 nM | > 12500 nM | < 14 µL/min/mg | – |
| C[C@](O)(c1ccc(N2CCN(S(=O)(=O)c3cccs3)C[C@@H]2CN2[C@@H]3COC[C@H]2[C@@H](O)C3)cc1)C(F)(F)F | 112 µL/min/mg | 56 nM | > 12500 nM | 131 µL/min/mg | – |
| Nc1ccc(S(=O)(=O)N2CCN(c3ccc(C(O)(C(F)(F)F)C(F)(F)F)cc3)C(C#CC3CC3)C2)cn1 (racemic) | 61 µL/min/mg | 779 nM | > 12500 nM | 52 µL/min/mg | – |
| C[C@](O)(c1ccc(N2CCN(S(=O)(=O)c3cccs3)C[C@@H]2CN2[C@H]3COC[C@@H]2[C@H](O)C3)cc1)C(F)(F)F | 114 µL/min/mg | 16 nM | 4760 nM | 135 µL/min/mg | – |
